Source: ChEMBL document CHEMBL2434944, “Novel acetamidothiazole derivatives: synthesis and in vitro anticancer evaluation” (Eur J Med Chem, 2013)

How the values were obtained:
HCT-15 = assay: Growth inhibition of human HCT15 cells assessed as cell growth at 10^-5 M after 48 hrs by sulforhodamine B assay relative to control; type: functional; details: HCT-15, 48 h, read-out: Activity
In short: (§1)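 NCI-60 single-dose screen at 10^-5 M. Cells grown in RPMI 1640 with 5% FBS and 2 mM L-glutamine, plated at 5,000–40,000 cells/well according to doubling time, and preincubated 24 h at 37°C, 5% CO2. Compound dissolved in DMSO and added. Exposure 48 h. Adherent cells fixed with cold TCA (10% final), suspension cells with 16% final TCA. Read-out is 0.4% SRB staining, dye solubilised in 10 mM Tris, absorbance at 515 nm. Percent growth is calculated against the time-zero plate and untreated control.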

T47D = assay: Growth inhibition of human T47D cells assessed as cell growth at 10^-5 M after 48 hrs by sulforhodamine B assay relative to control; type: functional; details: read-out: Activity
In short: (§2)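 NCI-60 single-dose screen, 10^-5 M final. Cells grown in RPMI 1640 with 5% FBS and 2 mM L-glutamine, seeded at 5,000–40,000 cells/well by doubling time. Preincubated 24 h at 37°C, 5% CO2. Compound in DMSO, diluted in medium with gentamicin, then 48 h exposure. Fixed with cold TCA, SRB stained, A515 read. Percent growth vs untreated control, time-zero plate corrected.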

Thymidylate synthase = Thymidylate synthase (Homo sapiens, UniProt P04818); assay: Inhibition of human thymidylate synthase
[1] = target: Epidermal growth factor receptor (Homo sapiens, UniProt P00533); assay: Inhibition of human EGFR
MCF7 = assay: Growth inhibition of human MCF7 cells assessed as cell growth at 10^-5 M after 48 hrs by sulforhodamine B assay relative to control; type: functional; details: MCF7, 48 h, read-out: Activity; in short: as §1
MOLT-4 = assay: Growth inhibition of human MOLT4 cells assessed as cell growth at 10^-5 M after 48 hrs by sulforhodamine B assay relative to control; type: functional; details: MOLT-4, 48 h, read-out: Activity; in short: as §1
SF-268 = assay: Growth inhibition of human SF268 cells assessed as cell growth at 10^-5 M after 48 hrs by sulforhodamine B assay relative to control; type: functional; details: SF-268, 48 h, read-out: Activity; in short: as §1
K562 = assay: Growth inhibition of human K562 cells assessed as cell growth at 10^-5 M after 48 hrs by sulforhodamine B assay relative to control; type: functional; details: K562, 48 h, read-out: Activity; in short: as §1
A549 = assay: Growth inhibition of human A549 cells assessed as cell growth at 10^-5 M after 48 hrs by sulforhodamine B assay relative to control; type: functional; details: A549, 48 h, read-out: Activity; in short: as §1
NCI-H226 = assay: Growth inhibition of human NCI-H226 cells assessed as cell growth at 10^-5 M after 48 hrs by sulforhodamine B assay relative to control; type: functional; details: NCI-H226, 48 h, read-out: Activity; in short: as §1
NCI-H322M = assay: Growth inhibition of human NCI-H322M cells assessed as cell growth at 10^-5 M after 48 hrs by sulforhodamine B assay relative to control; type: functional; details: read-out: Activity; in short: as §1
SK-MEL-5 = assay: Growth inhibition of human SK-MEL-5 cells assessed as cell growth at 10^-5 M after 48 hrs by sulforhodamine B assay relative to control; type: functional; details: SK-MEL-5, 48 h, read-out: Activity; in short: as §1
CCRF-CEM = assay: Growth inhibition of human CCRF-CEM cells assessed as cell growth at 10^-5 M after 48 hrs by sulforhodamine B assay relative to control; type: functional; details: read-out: Activity; in short: as §1
Cathepsin K = target: T1, Cathepsin K (Homo sapiens, UniProt P43235); assay: Inhibition of human cathepsin K
T1 sequence (P43235 whole entry): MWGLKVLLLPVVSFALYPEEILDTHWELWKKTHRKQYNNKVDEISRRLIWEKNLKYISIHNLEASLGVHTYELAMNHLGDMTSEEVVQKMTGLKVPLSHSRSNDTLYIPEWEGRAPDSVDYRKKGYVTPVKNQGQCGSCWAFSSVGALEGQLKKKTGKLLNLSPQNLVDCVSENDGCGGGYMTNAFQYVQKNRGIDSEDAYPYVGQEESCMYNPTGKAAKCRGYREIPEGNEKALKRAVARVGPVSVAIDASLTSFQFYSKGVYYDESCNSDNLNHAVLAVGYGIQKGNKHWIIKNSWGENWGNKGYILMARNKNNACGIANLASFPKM

HT-29 = assay: Growth inhibition of human HT-29 cells assessed as cell growth at 10^-5 M after 48 hrs by sulforhodamine B assay relative to control; type: functional; details: HT-29, 48 h, read-out: Activity; in short: as §1
IGROV-1 = assay: Growth inhibition of human IGROV1 cells assessed as cell growth at 10^-5 M after 48 hrs by sulforhodamine B assay relative to control; type: functional; details: IGROV-1, 48 h, read-out: Activity; in short: as §1
OVCAR-4 = assay: Growth inhibition of human OVCAR4 cells assessed as cell growth at 10^-5 M after 48 hrs by sulforhodamine B assay relative to control; type: functional; details: OVCAR-4, 48 h, read-out: Activity; in short: as §1
SR = assay: Growth inhibition of human SR cells assessed as cell growth at 10^-5 M after 48 hrs by sulforhodamine B assay relative to control; type: functional; details: read-out: Activity; in short: as §2
SN12C = assay: Growth inhibition of human SN12C cells assessed as cell growth at 10^-5 M after 48 hrs by sulforhodamine B assay relative to control; type: functional; details: read-out: Activity; in short: as §1
M14 = assay: Growth inhibition of human M14 cells assessed as cell growth at 10^-5 M after 48 hrs by sulforhodamine B assay relative to control; type: functional; details: M14, 48 h, read-out: Activity; in short: as §1
[2] = target: Mitogen-activated protein kinase 1 (Homo sapiens, UniProt P28482); assay: Inhibition of human MAPK1
NCI-H522 = assay: Growth inhibition of human NCI-H522 cells assessed as cell growth at 10^-5 M after 48 hrs by sulforhodamine B assay relative to control; type: functional; details: NCI-H522, 48 h, read-out: Activity; in short: as §1
786-0 = assay: Growth inhibition of human 786-0 cells assessed as cell growth at 10^-5 M after 48 hrs by sulforhodamine B assay relative to control; type: functional; details: 786-0, 48 h, read-out: Activity; in short: as §1
RPMI-8226 = assay: Growth inhibition of human RPMI8226 cells assessed as cell growth at 10^-5 M after 48 hrs by sulforhodamine B assay relative to control; type: functional; details: RPMI-8226, 48 h, read-out: Activity; in short: as §1
OVCAR-3 = assay: Growth inhibition of human OVCAR3 cells assessed as cell growth at 10^-5 M after 48 hrs by sulforhodamine B assay relative to control; type: functional; details: OVCAR-3, 48 h, read-out: Activity; in short: as §1
UACC-257 = assay: Growth inhibition of human UACC257 cells assessed as cell growth at 10^-5 M after 48 hrs by sulforhodamine B assay relative to control; type: functional; details: UACC-257, 48 h, read-out: Activity; in short: as §2
NCI-H23 = assay: Growth inhibition of human NCI-H23 cells assessed as cell growth at 10^-5 M after 48 hrs by sulforhodamine B assay relative to control; type: functional; details: NCI-H23, 48 h, read-out: Activity; in short: as §1

Mitogen-activated protein kinase 1, sequence (P28482 whole entry): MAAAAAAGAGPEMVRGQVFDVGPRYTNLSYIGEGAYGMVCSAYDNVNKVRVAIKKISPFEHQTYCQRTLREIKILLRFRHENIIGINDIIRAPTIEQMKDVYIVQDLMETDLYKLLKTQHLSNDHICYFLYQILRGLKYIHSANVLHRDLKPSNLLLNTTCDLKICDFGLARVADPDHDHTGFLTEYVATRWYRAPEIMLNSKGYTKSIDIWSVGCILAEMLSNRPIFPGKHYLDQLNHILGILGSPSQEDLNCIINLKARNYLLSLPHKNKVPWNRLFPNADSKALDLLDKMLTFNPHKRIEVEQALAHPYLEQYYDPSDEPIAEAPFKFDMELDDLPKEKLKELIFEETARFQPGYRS
Thymidylate synthase, sequence (P04818 whole entry): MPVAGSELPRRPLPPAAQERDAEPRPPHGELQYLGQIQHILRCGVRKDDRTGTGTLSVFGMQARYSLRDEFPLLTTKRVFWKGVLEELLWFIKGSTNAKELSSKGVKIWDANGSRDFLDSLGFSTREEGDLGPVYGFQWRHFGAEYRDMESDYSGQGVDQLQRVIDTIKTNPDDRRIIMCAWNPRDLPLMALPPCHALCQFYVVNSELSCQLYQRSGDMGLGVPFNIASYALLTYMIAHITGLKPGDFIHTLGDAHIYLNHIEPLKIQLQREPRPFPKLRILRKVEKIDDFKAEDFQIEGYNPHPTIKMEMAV
Epidermal growth factor receptor, sequence (P00533 whole entry): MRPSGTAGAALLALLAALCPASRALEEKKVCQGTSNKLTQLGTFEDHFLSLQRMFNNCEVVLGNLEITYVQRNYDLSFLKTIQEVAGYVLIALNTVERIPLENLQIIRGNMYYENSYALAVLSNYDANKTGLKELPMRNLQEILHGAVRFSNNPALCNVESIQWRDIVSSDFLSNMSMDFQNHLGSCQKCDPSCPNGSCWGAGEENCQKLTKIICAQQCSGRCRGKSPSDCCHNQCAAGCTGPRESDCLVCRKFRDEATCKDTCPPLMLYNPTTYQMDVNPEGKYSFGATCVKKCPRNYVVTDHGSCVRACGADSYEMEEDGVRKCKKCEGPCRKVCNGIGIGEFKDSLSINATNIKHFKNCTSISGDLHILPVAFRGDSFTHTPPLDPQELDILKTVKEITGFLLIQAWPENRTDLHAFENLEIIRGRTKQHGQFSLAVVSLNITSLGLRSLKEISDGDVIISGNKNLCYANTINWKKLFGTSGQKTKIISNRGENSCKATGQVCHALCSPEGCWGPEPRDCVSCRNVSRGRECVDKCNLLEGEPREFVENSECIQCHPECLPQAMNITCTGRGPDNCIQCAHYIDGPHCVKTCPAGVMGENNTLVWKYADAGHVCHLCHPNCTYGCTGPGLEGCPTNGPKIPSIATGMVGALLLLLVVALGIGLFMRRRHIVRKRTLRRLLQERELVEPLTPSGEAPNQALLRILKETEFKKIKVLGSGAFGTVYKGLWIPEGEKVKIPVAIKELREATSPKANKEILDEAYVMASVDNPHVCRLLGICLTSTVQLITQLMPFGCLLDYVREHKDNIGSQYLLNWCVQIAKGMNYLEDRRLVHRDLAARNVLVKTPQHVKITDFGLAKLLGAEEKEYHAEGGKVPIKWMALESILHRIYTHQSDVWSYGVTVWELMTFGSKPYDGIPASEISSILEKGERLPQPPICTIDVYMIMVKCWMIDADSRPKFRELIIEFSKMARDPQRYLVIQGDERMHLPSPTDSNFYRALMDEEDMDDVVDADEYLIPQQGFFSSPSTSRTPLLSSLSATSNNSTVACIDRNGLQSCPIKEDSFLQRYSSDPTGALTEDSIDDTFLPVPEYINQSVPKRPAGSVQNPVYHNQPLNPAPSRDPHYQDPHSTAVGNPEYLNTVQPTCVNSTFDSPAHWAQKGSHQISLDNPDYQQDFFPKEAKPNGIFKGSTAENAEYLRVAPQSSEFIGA

Structure (SMILES)	growth at 10 µM (HCT-15) [%]	growth at 10 µM (T47D) [%]	Ki (Thymidylate synthase) [µM]	Ki [1] [µM]	growth at 10 µM (MCF7) [%]	growth at 10 µM (MOLT-4) [%]	growth at 10 µM (SF-268) [%]	growth at 10 µM (K562) [%]	growth at 10 µM (A549) [%]	growth at 10 µM (NCI-H226) [%]	growth at 10 µM (NCI-H322M) [%]	growth at 10 µM (SK-MEL-5) [%]	growth at 10 µM (CCRF-CEM) [%]	Ki (Cathepsin K) [µM]	growth at 10 µM (HT-29) [%]	growth at 10 µM (IGROV-1) [%]	growth at 10 µM (OVCAR-4) [%]	growth at 10 µM (SR) [%]	growth at 10 µM (SN12C) [%]	growth at 10 µM (M14) [%]	also measured
Cc1ccc(-c2csc(=N)n2CC(=O)N2CCN(c3ccccc3)CC2)cc1	104	78	5.6	2.97	81.4	94.5	105	100	97.7	97.2	99.7	88.2	103	10.8	111	93.2	88.4	98.8	85.2	108	Ki [2]: 2.09 µM; growth at 10 µM (NCI-H522): 95.5%; growth at 10 µM (786-0): 101%; growth at 10 µM (RPMI-8226): 92.4%; growth at 10 µM (OVCAR-3): 95.4%; growth at 10 µM (UACC-257): 106%; growth at 10 µM (NCI-H23): 101%
N=c1scc(-c2ccc(Cl)cc2)n1CC(=O)N1CCN(c2ccccc2)CC1	96.8	88.9	5.09	5.82	90.8	87	105	84.8	84.8	92.2	99.8	91.9	96.2	11.1	92.9	101	86.4	88	99.8	99.7	Ki [2]: 0.501 µM; growth at 10 µM (NCI-H522): 76.9%; growth at 10 µM (786-0): 97.9%; growth at 10 µM (RPMI-8226): 83.4%; growth at 10 µM (OVCAR-3): 113%; growth at 10 µM (UACC-257): 105%; growth at 10 µM (NCI-H23): 98.3%
N=c1scc(-c2ccccc2)n1CC(=O)N1CCN(c2ccccc2)CC1	97	91.2	1.36	4.68	95.3	99.6	101	103	90.3	93.7	92.6	94.8	95.8	11.6	106	98.9	90.5	89.9	101	101	Ki [2]: 1.73 µM; growth at 10 µM (NCI-H522): 85.1%; growth at 10 µM (786-0): 104%; growth at 10 µM (RPMI-8226): 92.1%; growth at 10 µM (OVCAR-3): 109%; growth at 10 µM (UACC-257): 108%; growth at 10 µM (NCI-H23): 91.7%
CC(=O)N1CCN(C(=O)Cn2c(-c3ccc(C)cc3)csc2=N)CC1	90.6	73.4	3.65	6.09	88.9	73	101	84.3	83.4	96	108	92.1	88.2	24	105	103	97	81.3	87.4	97.9	Ki [2]: 2.23 µM; growth at 10 µM (NCI-H522): 76.9%; growth at 10 µM (786-0): 98.8%; growth at 10 µM (RPMI-8226): 82.3%; growth at 10 µM (OVCAR-3): 108%; growth at 10 µM (UACC-257): 102%; growth at 10 µM (NCI-H23): 95.7%
CC(=O)N1CCN(C(=O)Cn2c(-c3ccc(Cl)cc3)csc2=N)CC1	86.5	79	11.3	8.58	84.5	77	95.1	72	75.9	96.3	90.4	86.4	92.3	24.2	85.8	100	77.2	74.7	88.6	95.1	Ki [2]: 0.778 µM; growth at 10 µM (NCI-H522): 62.1%; growth at 10 µM (786-0): 94.4%; growth at 10 µM (RPMI-8226): 73.3%; growth at 10 µM (OVCAR-3): 97.7%; growth at 10 µM (UACC-257): 91%; growth at 10 µM (NCI-H23): 96.9%
